The record followed here is ChEMBL document CHEMBL6092133, “Enhancing the therapeutic window for Spectinamide anti-tuberculosis Agents: Synthesis, Evaluation, and activation of phosphate prodrug 3408” (Bioorg Med Chem Lett, 2024).

Data set [1] relates to Mycobacterium tuberculosis. Nature of the data set: Antibacterial activity against Mycobacterium tuberculosis Erdman harboring pFCA-LuxAB plasmid infected in female BALB/c mouse model assessed as log reduction in bacterial burden in lung at 400 mg/kg, SC administered once daily for 12 days starting from day 7 and measured 3 days post last treatment relative to untreated control. It counts as functional. Particulars: time 15 day; call rule not given here. In short, it runs like this:
(§1)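 BALB/c mice given a low-dose aerosol infection with M. tuberculosis Erdman pFCA-LuxAB. Dosing ran once daily for 12 consecutive days from day 7 post-infection: 10 mg/kg orally or 400 mg/kg, as the line states. Lung bacterial burden (log10 CFU) was compared with untreated control, six mice per group.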

Data set [2] in a line: Drug uptake in female BALB/c mouse plasma infected with Mycobacterium tuberculosis Erdman harboring pFCA-LuxAB plasmid at 400 mg/kg, SC measured after 15 mins. It counts as ADME, organism-based. The conditions noted are these: in vivo, 0.25 h. In short, it runs like this: (§2)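 Plasma was sampled from infected BALB/c mice in the acute efficacy study 15 min and 8 h after a 400 mg/kg dose. Parent drug and prodrug levels were each quantified in the prodrug-treated and parent-treated groups.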

Data set [3] can be described thus: Drug uptake in female BALB/c mouse plasma infected with Mycobacterium tuberculosis Erdman harboring pFCA-LuxAB plasmid at 400 mg/kg, SC measured after 8 hrs. It counts as ADME, organism-based. Particulars: in vivo. In short, it runs like this:
as §2

Data set [4] in a line: Prodrug conversion in female BALB/c mouse plasma infected with Mycobacterium tuberculosis Erdman harboring pFCA-LuxAB plasmid assessed as 2-(5-chloropyridin-2-yl)-N-((2R,4R,4aS,5aR,6S,7S,8R,9S,9aR,10aS)-4a,7,9-trihydroxy-2-methyl-6,8-bis(methylamino)decahydro-2H-benzo[b]pyrano[2,3-e][1,4]dioxin-4-yl)acetamide formation at 400 mg/kg, SC measured after 8 hrs. It counts as ADME, organism-based. Particulars: in vivo. In short, it runs like this: as §2

Data set [5] in a line: Prodrug conversion in female BALB/c mouse plasma infected with Mycobacterium tuberculosis Erdman harboring pFCA-LuxAB plasmid assessed as 2-(5-chloropyridin-2-yl)-N-((2R,4R,4aS,5aR,6S,7S,8R,9S,9aR,10aS)-4a,7,9-trihydroxy-2-methyl-6,8-bis(methylamino)decahydro-2H-benzo[b]pyrano[2,3-e][1,4]dioxin-4-yl)acetamide formation at 400 mg/kg, SC measured after 15 mins. It counts as ADME, organism-based. Particulars: in vivo, 0.25 h. A digest of the protocol: as §2

Data set [6] deals with Mycobacterium tuberculosis. The data set is described as follows: Antibacterial activity against Mycobacterium tuberculosis Erdman harboring pFCA-LuxAB plasmid infected in female BALB/c mouse model assessed as log reduction in bacterial burden in lung at 10 mg/kg, po administered once daily for 12 days starting from day 7 and measured 3 days post last treatment relative to untreated control. The conditions noted are these: time 15 day. The data set is classed as functional. In short, it runs like this: as §1

As for `CN[C@@H]1[C@H](O)[C@H](NC)[C@H]2O[C@]3(O)[C@H](O[C@@H]2[C@H]1O)O[C@H](C)C[C@H]3NC(=O)Cc1ccc(O)cn1`, in data set [1], the “log(activity)” value amounted to 1.13. For the same compound, the Drug uptake result in data set [2] and in data set [3] was “Active” each time.

With `CN[C@@H]1[C@H](O)[C@H](NC)[C@H]2O[C@]3(O)[C@H](O[C@@H]2[C@H]1O)O[C@H](C)C[C@H]3NC(=O)Cc1ccc(OP(=O)(O)O)cn1`, the “log(activity)” value in data set [1] was found to be 1.11. For the same compound, the Drug metabolism entry in data set [4] and in data set [5] was “metabolite_detected” in each case. The Drug uptake result in data set [2] is recorded as “Active”.

Turning to `CO[C@H]1/C=C/O[C@@]2(C)Oc3c(C)c(O)c4c(O)c(c(/C=N/N5CCN(C)CC5)c(O)c4c3C2=O)NC(=O)/C(C)=C\C=C\[C@H](C)[C@H](O)[C@@H](C)[C@@H](O)[C@@H](C)[C@H](OC(C)=O)[C@@H]1C` [RIFAMPIN], in data set [6], the “log(activity)” value is 1.21.
